Experimental data taken from ChEMBL document CHEMBL5512639, “Insights from structure-activity relationships and the binding mode of peptidic α-ketoamide inhibitors of the malaria drug target subtilisin-like SUB1” (Eur J Med Chem, 2024).
pIC50, pKi: −log10 of the molar value. Calls of active or inactive are those of the source. No cut-off for these calls is given here. Numbered stars: 1 amine (or outer) side, 2 acyl side, 3 side chain; on linkers, the order of the positions; unused ones are H or OH. Square brackets hold non-standard residues; d marks the D form. Peptide text beside a SMILES is read from it. * marks the point of attachment. Asp(3,3-Me2) = CC(C)(C(=O)O)[C@H](N)C(=O)O; X3 = NC(=O)CC[C@H](N[*:1])C(=O)C(=O)[*:2]; Gly(cPent) = N[C@H](C(=O)O)C1CCCC1; X1 = C[C@H](N[*:1])C(=O)C(=O)[*:2]; Pentanoyl(4-Me) = CC(C)CCC(=O)*; Cha = N[C@@H](CC1CCCCC1)C(=O)O; Chg = N[C@H](C(=O)O)C1CCCCC1; OAll = C=CCO*

Key:
[1] = Inhibition of elastase (unknown origin); design: species or system Homo sapiens
Sus scrofa [2] = organism: Sus scrofa; assay: Inhibition of porcine Pancreas trypsin using Nalpha-benzoyl-L-arginine-p-nitroanilide hydrochloride preincubated with compound for 15 mins followed by substrate addition and measured after 1 hr; details: time 75.0 min
Method in brief: (§1)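 Enzyme in 100 mM Tris-HCl pH 8.0, 20 mM CaCl2: trypsin 5 μg/mL, chymotrypsin 0.5 μg/mL or elastase 5 μg/mL. Mixed with compound (2 μL of 10 mM stock into 98 μL) and preincubated 15 min. p-Nitroanilide substrate then added to 1 mM final. Absorbance at 405 nm followed for 1 h; DMSO and 2 mM PMSF as controls; triplicate.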

[3] = Selectivity ratio of IC50 for inhibition of full length recombinant Plasmodium vivax SUB1 expressed in Drosophila S2 cells using Dabsyl-KLVGADDV-SLA-EDANS as substrate to IC50 for inhibition of full length recombinant Plasmodium falciparum SUB1 using Dabsyl-KLVSADNIDIS-EDANS as substrate
Sus scrofa [4] = organism: Sus scrofa; assay: Inhibition of porcine Pancreas elastase using Nalpha-succinyl-Ala-Ala-Ala-p-nitroanilide preincubated with compound for 15 mins followed by substrate addition and measured after 1 hr relative to control; details: time 75.0 min; method in brief: as §1
Bos taurus = organism: Bos taurus; assay: Inhibition of bovine Pancreas chymotrypsin using Nalpha-succinyl-Ala-Ala-Pro-phe-p-nitroanilide preincubated with compound for 15 mins followed by substrate addition and measured after 1 hr; details: time 75.0 min; method in brief: as §1
[5] = Selectivity ratio, ratio of IC50 for porcine Pancreas elastase to IC50 for Plasmodium falciparum SUB1
[6] = Inhibition of porcine Pancreas elastase using Nalpha-succinyl-Ala-Ala-Ala-p-nitroanilide preincubated with compound for 15 mins followed by substrate addition and measured after 1 hr; design: species or system Sus scrofa; method in brief: as §1
[7] = Inhibition of full length recombinant Plasmodium vivax SUB1 expressed in Drosophila S2 cells using Dabsyl-KLVGADDV-SLA-EDANS as substrate measured every 2 mins for 1 hr by FRET assay
[8] = test system: Subtilisin-like protease 1 (Plasmodium vivax); assay: Binding affinity to Plasmodium vivax SUB1 using Dabsyl-KLVGADDV-SLA-EDANS as substrate using catalytic domain assessed as bound half life by jump dilution assay
Plasmodium falciparum [9] = assay: Antiparasitic activity against Plasmodium falciparum infected in human Erythrocyte assessed as inhibition of merozoite egress from human Erythrocyte at 100 uM measured for 8 hrs by flow cytometry analysis relative to control; type: functional
Method in brief: (§2)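 P. falciparum cultured in human RBCs, RPMI 1640 with 25 mM HEPES, 2.5% Albumax II, 100 μM hypoxanthine, 37 °C, 5% O2/5% CO2. Sorbitol-synchronized, plasmion-enriched late schizonts at 2% hematocrit, 1% parasitemia exposed to compound for 8 h. Fixed in glutaraldehyde, permeabilized, RNase-treated, stained with YOYO-1. Ring parasitemia by flow cytometry (100,000 events) vs DMSO. Triplicate; IC50 from 16 concentrations, 180 to 0.8 μM.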

[10] = test system: Subtilisin-like protease 1 (Plasmodium vivax); assay: Binding affinity to Plasmodium vivax SUB1 using Dabsyl-KLVGADDV-SLA-EDANS as substrate using catalytic domain assessed as dissociation constant (Koff) by jump dilution assay
[11] = Metabolic stability in human serum measured after 24 hrs by LC-MS analysis; type: ADME, cell-free; details: read-out: Stability
Method in brief: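 Pooled human serum prewarmed 20 min at 37 °C; peptide added to 0.6 mM final. Aliquots taken over 0-24 h and proteins precipitated with MeCN/H2O/formic acid. Supernatant lyophilized and analysed by LC-SWATH-MS. Intact peak area expressed as % of the 0 h value. Two independent experiments in duplicate, mean ± SEM.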

[12] = test system: Subtilisin-like protease 1 (Plasmodium vivax); assay: Binding affinity to Plasmodium vivax SUB1 catalytic domain assessed as thermal stabilization by measuring change in melting temperature by differential scanning fluorimetry
[13] = molecular target: T1, Subtilisin-like protease 1 (Plasmodium falciparum, UniProt O61142); assay: Inhibition of full length recombinant Plasmodium falciparum SUB1 using Dabsyl-KLVSADNIDIS-EDANS as substrate measured every 2 mins for 1 hr by FRET assay
T1 sequence (O61142 whole entry): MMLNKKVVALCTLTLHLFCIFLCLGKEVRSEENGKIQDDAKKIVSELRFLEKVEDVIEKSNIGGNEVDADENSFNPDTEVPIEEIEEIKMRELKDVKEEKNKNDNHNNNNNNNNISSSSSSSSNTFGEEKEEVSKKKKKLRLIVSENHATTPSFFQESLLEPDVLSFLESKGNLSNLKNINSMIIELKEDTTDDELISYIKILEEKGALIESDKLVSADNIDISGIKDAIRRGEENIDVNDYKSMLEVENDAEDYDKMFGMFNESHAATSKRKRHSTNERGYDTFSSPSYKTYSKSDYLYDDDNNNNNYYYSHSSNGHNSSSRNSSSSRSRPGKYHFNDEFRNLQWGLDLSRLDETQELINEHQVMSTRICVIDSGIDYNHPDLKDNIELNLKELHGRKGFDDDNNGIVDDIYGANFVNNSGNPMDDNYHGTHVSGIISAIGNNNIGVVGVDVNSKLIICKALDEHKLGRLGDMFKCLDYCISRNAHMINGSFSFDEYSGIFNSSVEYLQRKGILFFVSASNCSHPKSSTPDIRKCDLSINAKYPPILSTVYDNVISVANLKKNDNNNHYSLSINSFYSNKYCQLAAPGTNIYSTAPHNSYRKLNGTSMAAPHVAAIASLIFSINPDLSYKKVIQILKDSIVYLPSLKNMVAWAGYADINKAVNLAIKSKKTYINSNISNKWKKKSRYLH

[14] = Selectivity ratio, ratio of IC50 for porcine Pancreas elastase to IC50 for Plasmodium vivax SUB1
Plasmodium falciparum [15] = assay: Antiparasitic activity against Plasmodium falciparum infected in human Erythrocyte assessed as inhibition of merozoite egress from human Erythrocyte measured for 8 hrs by flow cytometry analysis; type: functional, organism-based; method in brief: as §2
Plasmodium falciparum [16] = assay: Antiparasitic activity against Plasmodium falciparum infected in human Erythrocyte assessed as inhibition of merozoite egress from human Erythrocyte at 25 uM measured for 8 hrs by flow cytometry analysis relative to control; type: functional; method in brief: as §2
[17] = (§3) Selectivity index, ratio of INH for antiparasitic activity against Plasmodium falciparum infected in human Erythrocyte assessed as inhibition of merozoite egress from human Erythrocyte at 100 uM to INH for antiparasitic activity against synchronous parasite Plasmodium falciparum infected in human Erythrocyte at 100 uM; type: functional
Method in brief: (§4)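 SI = 1 − (% trophogony inhibition / % T0-T8 egress inhibition), each at the same concentration. Trophogony arm: 0-3 h rings, 28 h exposure, washout, 38 h regrowth. Egress arm: late schizonts, 8 h exposure. Both read as parasitemia by flow cytometry vs DMSO.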

[18] = as §3, with “25” for “100”; type: functional; method in brief: as §4
Plasmodium falciparum [19] = assay: Antiparasitic activity against synchronous parasite Plasmodium falciparum infected in human Erythrocyte at 25 uM incubated for 28 hrs followed by compound washout and measured after 38 hrs; type: functional
Method in brief: (§5)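 Trophogony off-target check: synchronous 0-3 h post-invasion rings (2% hematocrit, 1% parasitemia) exposed to compound or matched DMSO (1% or 0.25% final) for 28 h. Cells then washed and recultured without compound for 38 h. Parasitemia read by YOYO-1 flow cytometry; growth inhibition expressed relative to DMSO.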

Plasmodium falciparum [20] = assay: Antiparasitic activity against synchronous parasite Plasmodium falciparum infected in human Erythrocyte at 100 uM incubated for 28 hrs followed by compound washout and measured after 38 hrs; type: functional; method in brief: as §5
[21] = molecular target: T1, Subtilisin-like protease 1; assay: Inhibition of Plasmodium falciparum SUB1 assessed as inhibition constant

SMILES	Ratio IC50 [3]	pIC50 [7]	inhibition at 100 µM (Plasmodium falciparum [9]) [%]	pIC50 [13]	further results
C=CCOC(=O)CC[C@H](NC(=O)[C@H](CC(=O)O)NC(=O)C(=O)[C@H](C)NC(=O)[C@H](C)NC(=O)[C@@H](NC(=O)[C@@H](NC(C)=O)C1CCCC1)[C@@H](C)O)C(N)=O	9	7.30	37	6.24	pIC50 [1]: 6.09; inhibition (Sus scrofa [2]): inactive; inhibition (Sus scrofa [4]): Active; inhibition (Bos taurus): inactive; Ratio IC50 [5]: 63; pIC50 [6]: 4.44; T1/2 [8]: 30 min; K [10]: 0.023 min⁻¹; remaining at 24 h [11]: ~95%; ΔTm [12]: 14.3 °C; Ratio IC50 [14]: 720
C[C@@H](NC[C@@H](O)[C@H](Cc1ccccc1)NC(=O)c1ccc(C(=O)N2CCN(C)CC2)cc1)c1ccccc1	–	–	–	–	pIC50 (Plasmodium falciparum [15]): 8.96
C=CCOC(=O)CC[C@H](NC(=O)[C@H](CC(=O)O)NC(=O)C(=O)[C@H](C)NC(=O)[C@H](C)NC(=O)[C@@H](NC(=O)[C@@H](NC(C)=O)[C@@H](C)CC)[C@@H](C)O)C(N)=O (Ac-ITA[X1]DE(OAll)-NH2)	9	6.74	13	5.71	T1/2 [8]: 10 min; K [10]: 0.074 min⁻¹; remaining at 24 h [11]: ~95%
C=CCOC(=O)CC[C@H](NC(=O)[C@H](CC(=O)O)NC(=O)C(=O)[C@H](C)NC(=O)[C@H](C)NC(=O)[C@@H](NC(=O)[C@H](CC1CCCCC1)NC(C)=O)[C@@H](C)O)C(N)=O (Ac-[Cha]TA[X1]DE(OAll)-NH2)	9	5.39	–	4.46	inhibition (Plasmodium falciparum [9]): inactive; ΔTm [12]: 6.8 °C
C=CCOC(=O)CC[C@H](NC(=O)[C@H](CC(=O)O)NC(=O)C(=O)[C@H](C)NC(=O)[C@H](C)NC(=O)[C@@H](NC(=O)[C@@H](NC(C)=O)C1CCCCC1)[C@@H](C)O)C(N)=O (Ac-[Chg]TA[X1]DE(OAll)-NH2)	9	6.70	13	5.71	–
CC(=O)N[C@H](C(=O)N[C@H](C(=O)N[C@@H](C)C(=O)N[C@@H](C)C(=O)C(=O)N[C@@H](CC(=O)O)C(N)=O)[C@@H](C)O)C1CCCC1 (Ac-[Gly(cPent)]TA[X1]D-NH2)	–	7.00	32	6.26	T1/2 [8]: 20 min; K [10]: 0.034 min⁻¹
CC[C@H](C)[C@H](NC(=O)[C@H](CC(=O)O)NC(=O)C(=O)[C@H](C)NC(=O)[C@H](C)NC(=O)[C@@H](NC(=O)[C@@H](NC(C)=O)C1CCCC1)[C@@H](C)O)C(N)=O (Ac-[Gly(cPent)]TA[X1]DI-NH2)	–	7.85	99.8	7.77	inhibition at 25 µM (Plasmodium falciparum [16]): 25%
CC(=O)N[C@H](C(=O)N[C@H](C(=O)N[C@@H](C)C(=O)N[C@@H](C)C(=O)C(=O)N[C@@H](CC(=O)O)C(=O)N[C@H](C(N)=O)C1CCCC1)[C@@H](C)O)C1CCCC1 (Ac-[Gly(cPent)]TA[X1]D[Gly(cPent)]-NH2)	–	7.92	100	8.00	inhibition at 25 µM (Plasmodium falciparum [16]): 60%; Selectivity Index [17]: 0.94; pIC50 (Plasmodium falciparum [15]): 4.65; Selectivity Index [18]: 1; ΔTm [12]: 12.7 °C; Activity (Plasmodium falciparum [19]): 0%; Activity (Plasmodium falciparum [20]): 6%
C=CCOC(=O)CC[C@H](NC(=O)[C@H](CO)NC(=O)C(=O)[C@H](C)NC(=O)[C@H](C)NC(=O)[C@@H](NC(=O)[C@@H](NC(C)=O)C1CCCC1)[C@@H](C)O)C(N)=O (Ac-[Gly(cPent)]TA[X1]SE(OAll)-NH2)	–	4.96	11	4.49	–
C=CCOC(=O)CC[C@H](NC(=O)[C@@H](NC(=O)C(=O)[C@H](C)NC(=O)[C@H](C)NC(=O)[C@@H](NC(=O)[C@@H](NC(C)=O)C1CCCC1)[C@@H](C)O)C(C)(C)C(=O)O)C(N)=O (Ac-[Gly(cPent)]TA[X1][Asp(3,3-Me2)]E(OAll)-NH2)	–	6.74	3	5.99	–
C=CCOC(=O)CC[C@H](NC(=O)[C@H](CC(=O)O)NC(=O)C(=O)[C@H](C)NC(=O)[C@H](C)NC(=O)[C@H](Cc1ccc(O)cc1)NC(=O)[C@@H](NC(C)=O)C1CCCC1)C(N)=O (Ac-[Gly(cPent)]YA[X1]DE(OAll)-NH2)	–	7.60	44	6.82	–
C=CCOC(=O)CC[C@H](NC(=O)[C@H](CC(=O)O)NC(=O)C(=O)[C@H](C)NC(=O)[C@H](C)NC(=O)[C@@H](NC(=O)[C@@H](NC(C)=O)C1CCCC1)C1CCCC1)C(N)=O (Ac-[Gly(cPent)][Gly(cPent)]A[X1]DE(OAll)-NH2)	1.25	7.10	46	7.00	inhibition at 25 µM (Plasmodium falciparum [16]): 6%
CC[C@H](C)[C@H](NC(=O)[C@H](CCCCN)NC(=O)CCC(C)C)C(=O)N[C@H](C(=O)N[C@@H](C)C(=O)N[C@@H](CCC(N)=O)C(=O)C(=O)N[C@@H](CC(=O)O)C(=O)N[C@@H](CC(=O)O)C(=O)N[C@@H](CCC(N)=O)C(=O)N[C@@H](CCC(N)=O)C(N)=O)[C@@H](C)O ({Pentanoyl(4-Me)}-KITA[X3]DDQQ-NH2)	–	–	–	–	pKi [21]: 5.00
